Published values collected from several papers.
Organism: Staphylococcus aureus
Observed: microbial growth

SMILES | test | test system | conditions | MIC
COC(=O)c1cc(-c2cccc(NC(=O)Nc3ccc(F)c(F)c3)c2)on1 | broth dilution | ATCC29213 | – | > 64 µg/mL
CCCCCC/C=C\CCCCCCCCCC(=O)NP(=O)(O)O | – | ATCC33591 MRSA | drug-resistant strain | 200 µg/mL
c1ccc2[nH]c(-c3ccncc3)nc2c1 | broth dilution | ATCC43300 MRSA | drug-resistant strain | 256 µg/mL
COC(=O)c1cc(-c2cccc(NC(=S)Nc3cc(C(F)(F)F)cc(C(F)(F)F)c3)c2)on1 | broth dilution | ATCC29213 | – | 8 to 16 µg/mL
CNC(=O)c1cc(Sc2ccc(NC(=S)Nc3ccc(Cl)c(C(F)(F)F)c3)cc2)ccn1 | – | NCTC8325 | – | 3 µM
CC(=O)Nc1c2sscc-2[nH]c1=O | – | MRSA | drug-resistant strain | 2.5 µM
[H]/N=C(/N)N[C@H]1[C@H](O)[C@@H](O)[C@H](O[C@@H]2O[C@@H](C)[C@](O)(C=O)[C@H]2O[C@@H]2O[C@@H](CO)[C@H](O)[C@@H](O)[C@@H]2NC)[C@@H](N/C(N)=N\[H])[C@@H]1O | – | USA300 | – | 64 µg/mL
C=CCn1c(-c2ccc([N+](=O)[O-])cc2)nc2ccccc21 | broth dilution | ATCC43300 MRSA | drug-resistant strain | 64 µg/mL
COC(=O)c1cc(-c2cccc(NC(=S)Nc3ccc(C#N)cc3)c2)on1 | broth dilution | ATCC29213 | – | > 64 µg/mL
CCCCCCC#Cc1cncc(-c2nnc(Sc3ccc([N+](=O)[O-])cc3[N+](=O)[O-])n2C)c1 | – | MRSA | drug-resistant strain | ≥ 20 µg/mL
CCCCCCCCCCCC(=O)NP(=O)(O)O | – | ATCC33591 MRSA | drug-resistant strain | 200 µg/mL
Cc1ccc2nc(-c3ccco3)n(Cc3ccccc3)c2c1 | broth dilution | ATCC43300 MRSA | drug-resistant strain | 128 µg/mL
CO[C@H]1[C@H](O[C@H]([C@H]2O[C@@H](n3ccc(=O)[nH]c3=O)[C@H](O)[C@@H]2O)[C@H](NCCCNC(=O)[C@@H](NC(=O)[C@@H](NC(=O)N[C@H](C(=O)O)C(C)C)[C@@H]2CCN=C(N)N2)[C@@H](OC(=O)CCCCCCC(C)C)C(C)C)C(=O)O)O[C@H](CN)[C@H]1O | – | NEWMAN | – | > 32 µg/mL
COC(=O)c1cc(-c2cccc(NC(=O)Nc3ccccc3)c2)on1 | broth dilution | ATCC29213 | – | > 64 µg/mL
Cc1ccc2nc(-c3ccc(Cl)cc3)n(Cc3ccccc3)c2c1 | broth dilution | ATCC43300 MRSA | drug-resistant strain | 8 µg/mL
N#CC(C#N)=Cc1ccc(O)c(O)c1 | – | NCTC8325 | – | > 30 µM
Oc1ccccc1-c1nc2ccccc2[nH]1 | broth dilution | ATCC43300 MRSA | drug-resistant strain | 256 µg/mL
COc1cc(Cc2cnc(N)nc2N)cc(OC)c1OC | broth dilution | – | – | ~16.6 µM
Cc1ccc2nc(-c3cccc([N+](=O)[O-])c3)[nH]c2c1 | broth dilution | ATCC43300 MRSA | drug-resistant strain | 64 µg/mL
Cc1ccc2[nH]c3c(c2c1)CCCC3NCCc1ccc(Br)cc1 (centres unmarked) | broth dilution | MRSA USA300 | – | 4 µg/mL
